# Measured values reported in ChEMBL document CHEMBL3091379, “A selective mitochondrial-targeted chlorambucil with remarkable cytotoxicity in breast and pancreatic cancers” (J Med Chem, 2013).
# pIC50: −log10 of the molar value. The source made the active and inactive calls. No cut-off for these calls is given here.
# Assays:
# MIA PaCa-2 [1] = experiment: Induction of nuclear DNA damage in human MIAPaCa2 cells assessed as increase in gammaH2A.X expression after 5 to 24 hrs by Western blotting analysis; type: functional, cell-based
# MDA-MB-435 [2] = experiment: Cytotoxicity against mitochondrial DNA-deficient human MDA-MB-435 rho theta-W01 cells after 72 hrs by MTT assay; type: functional, cell-based; settings: MDA-MB-435, 72 h
# In short: (§1)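 Cells seeded at 4 × 10^3 per well, adhered overnight, then exposed continuously for 72 h. Media refreshed, MTT added to 0.3 mg/mL final, 4 h at 37 °C. Formazan dissolved in DMSO and read at 570 nm. IC50 taken from log concentration vs % nonviable cells; triplicate wells. Rho θ lines grown with 50 μg/mL uridine.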
# MDA-MB-468 [3] = experiment: Induction of nuclear DNA damage in human MDA-MB-468 cells assessed as increase in gammaH2A.X expression after 5 to 24 hrs by Western blotting analysis; type: functional, cell-based
# MDA-MB-231 [4] = experiment: Ratio of IC50 for mitochondrial DNA-deficient human MDA-MB-231 rho theta-W02 cells to IC50 for wild type human […]; type: functional
# MIA PaCa-2 [5] = experiment: Sensitivity ratio of chlorambucil IC50 to compound IC50 for human MIAPaCa2 cells; type: functional
# MIA PaCa-2 [6] = experiment: Induction of nuclear DNA damage in human MIAPaCa2 cells assessed as increase in gammaH2A.X expression after 24 hrs by Western blotting analysis in presence of NAC relative to control; type: functional
# [7] = Cytotoxicity against human CAMA1 cells after 72 hrs by MTT assay; type: functional, cell-based; settings: CAMA-1, 72 h; in short: as §1
# MDA-MB-468 [8] = experiment: Cytotoxicity against human MDA-MB-468 cells after 72 hrs by MTT assay; type: functional, cell-based; settings: MDA-MB-468, 72 h; in short: as §1
# [9] = Cytotoxicity against human SKBR3 cells after 72 hrs by MTT assay; type: functional, cell-based; settings: SK-BR-3, 72 h; in short: as §1
# [10] = Cell cycle arrest in human MIAPaCa2 cells assessed as increase of […] cells at 2 uM after 24 to 72 hrs by flow cytometry; type: functional, cell-based; settings: MIA PaCa-2
# In short: (§2)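 Cells in 6-well dishes exposed to 2 or 20 μM for 0−72 h, trypsinized, PBS-washed, fixed and permeabilized in 70% ethanol. Stained with 10 μg/mL propidium iodide plus 100 μg/mL RNase A. DNA content read by flow cytometry with 488 nm excitation and 575/26 nm bandpass.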
# MIA PaCa-2 [11] = experiment: Induction of nuclear DNA damage in human MIAPaCa2 cells assessed as increase in gammaH2A.X expression after 24 hrs by Western blotting analysis relative to control; type: functional
# [12] = Cytotoxicity against human BxPC3 cells after 72 hrs by MTT assay; type: functional, cell-based; settings: BXPC-3, 72 h; in short: as §1
# MDA-MB-231 [13] = experiment: Cytotoxicity against mitochondrial DNA-deficient human MDA-MB-231 rho theta-W02 cells after 72 hrs by MTT assay; type: functional, cell-based; settings: MDA-MB-231, 72 h; in short: as §1
# [14] = Cell cycle arrest in human MIAPaCa2 cells assessed as accumulation at S phase at 2 uM after 24 hrs by flow cytometry; type: functional, cell-based; settings: MIA PaCa-2; in short: as §2
# MDA-MB-435 [15] = experiment: Cytotoxicity against mitochondrial DNA-deficient human MDA-MB-435 rho theta-W02 cells after 72 hrs by MTT assay; type: functional, cell-based; settings: MDA-MB-435, 72 h; in short: as §1
# MDA-MB-468 [16] = experiment: Sensitivity ratio of chlorambucil IC50 to compound IC50 for human MDA-MB-468 cells; type: functional
# MDA-MB-468 [17] = experiment: Induction of nuclear DNA damage in human MDA-MB-468 cells assessed as increase in gammaH2A.X expression at 2 uM by Western blotting analysis; type: functional, cell-based; settings: TDE = time-dependent effect
# BXPC-3 = experiment: Sensitivity ratio of chlorambucil IC50 to compound IC50 for human BxPC3 cells; type: functional
# [18] = Drug uptake in cytoplasm of human MIAPaCa2 cells at 10 uM after 18 hrs using […] staining by laser-scanning confocal microscopy; type: ADME, cell-based; settings: mia paca-2, 18 h
# In short: (§3)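 Cells on glass coverslips, adhered overnight, exposed 18 h at 10 μM. Fixed in 3.7% formaldehyde 15 min at RT, permeabilized in ice-cold acetone 5 min at −20 °C, blocked in 1% BSA/PBS. Anti-TPP antisera and anti-complex I antibody (1:1000) overnight at 4 °C, then Cy5/Cy3 secondaries (1:200) 2 h. Imaged by scanning confocal microscopy.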
# [19] = Cell cycle arrest in human MIAPaCa2 cells assessed as accumulation at G2/M phase at 2 uM after 24 to 48 hrs by flow cytometry; type: functional, cell-based; settings: MIA PaCa-2; in short: as §2
# [20] = Cytotoxicity against human Hs578T cells after 72 hrs by MTT assay; type: functional, cell-based; settings: Hs-578T; in short: as §1
# BT-549 [21] = experiment: Cytotoxicity against human BT549 cells after 72 hrs by MTT assay; type: functional, cell-based; settings: BT-549, 72 h; in short: as §1
# BT-474 [22] = experiment: Cytotoxicity against human BT474 cells after 72 hrs by MTT assay; type: functional, cell-based; settings: BT-474, 72 h
# SK-BR-3 = experiment: Sensitivity ratio of chlorambucil IC50 to compound IC50 for human SKBR3 cells; type: functional
# BT-549 [23] = experiment: Sensitivity ratio of chlorambucil IC50 to compound IC50 for human BT549 cells; type: functional
# [24] = Antitumor activity against human MIAPaCa2 cells xenografted in athymic nude mouse assessed as inhibition of tumor growth at 10 mg/kg, ip administered 5 times a week for 36 days; type: functional; settings: MIA PaCa-2, ip, 864 h, route intraperitoneal, read-out: TGI
# In short: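 Established subcutaneous xenografts (2 × 10^6 cells in 1:1 matrigel–basal DMEM, right rear flank) in 4−6 week old mice; randomized at ~100 mm3, n = 6 per group. Dosed ip 10 mg/kg five times weekly; DMSO stock diluted in saline or sesame oil. Caliper volume V = d2 × D/2. Unpaired Student's t-test vs vehicle at day 36.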
# [25] = Cytotoxicity against human MIAPaCa2 cells after 72 hrs by MTT assay; type: functional, cell-based; settings: MIA PaCa-2, 72 h; in short: as §1
# CAMA-1 = experiment: Sensitivity ratio of chlorambucil IC50 to compound IC50 for human CAMA1 cells; type: functional
# [26] = Drug uptake in mitochondria of human MIAPaCa2 cells at 10 uM after 18 hrs using […] staining by laser-scanning confocal microscopy; type: ADME; settings: mia paca-2, 18 h; in short: as §3
# MDA-MB-435 [27] = experiment: Ratio of IC50 for mitochondrial DNA-deficient human MDA-MB-435 rho theta-W01 cells to IC50 for wild type human MDA-MB-435 cells; type: functional
# MDA-MB-435 [28] = experiment: Cytotoxicity against wild type human MDA-MB-435 cells after 72 hrs by MTT assay; type: functional, cell-based; settings: MDA-MB-435, 72 h; in short: as §1
# BT-474 [29] = experiment: Sensitivity ratio of chlorambucil IC50 to compound IC50 for human BT474 cells; type: functional
# MCF7 [30] = experiment: Sensitivity ratio of chlorambucil IC50 to compound IC50 for human MCF7 cells; type: functional
# [31] = Drug uptake in nucleus of human MIAPaCa2 cells at 10 uM after 18 hrs using […] staining by laser-scanning confocal microscopy; type: ADME, cell-based; settings: mia paca-2, 18 h; in short: as §3
# MIA PaCa-2 [32] = experiment: Induction of nuclear DNA damage in human MIAPaCa2 cells assessed as increase in gammaH2A.X expression at 2 uM by Western blotting analysis; type: functional, cell-based; settings: TDE = time-dependent effect
# MDA-MB-435 [33] = experiment: Sensitivity ratio of chlorambucil IC50 to compound IC50 for wild type human MDA-MB-435 cells; type: functional
# MDA-MB-231 [34] = experiment: Cytotoxicity against wild type human MDA-MB-231 cells after 72 hrs by MTT assay; type: functional, cell-based; settings: MDA-MB-231, 72 h; in short: as §1
# Hs-578T = experiment: Sensitivity ratio of chlorambucil IC50 to compound IC50 for human Hs 578T cells; type: functional
# MDA-MB-435 [35] = experiment: Ratio of IC50 for mitochondrial DNA-deficient human MDA-MB-435 rho theta-W02 cells to IC50 for wild type human MDA-MB-435 cells; type: functional
# MDA-MB-231 [36] = experiment: Sensitivity ratio of chlorambucil IC50 to compound IC50 for human MDA-MB-231 cells; type: functional
# MDA-MB-468 [37] = experiment: Cytotoxicity against human MDA-MB-468 cells after 72 hrs by MTT assay in presence of NAC; type: functional, cell-based; settings: MDA-MB-468, 72 h
# MCF7 [38] = experiment: Cytotoxicity against human MCF7 cells after 72 hrs by MTT assay; type: functional, cell-based; settings: MCF7, 72 h; in short: as §1
# [39] = Cell cycle arrest in human MIAPaCa2 cells assessed as accumulation at G2/M phase at 20 uM after 24 to 48 hrs by flow cytometry; type: functional, cell-based; settings: MIA PaCa-2; in short: as §2
# MIA PaCa-2 [40] = experiment: Induction of nuclear DNA damage in human MIAPaCa2 cells assessed as increase in gammaH2A.X expression at 75 uM by Western blotting analysis; type: functional, cell-based; settings: TDE = time-dependent effect
# MDA-MB-468 [41] = experiment: Induction of nuclear DNA damage in human MDA-MB-468 cells assessed as increase in gammaH2A.X expression at 20 uM by Western blotting analysis; type: functional, cell-based; settings: TDE = time-dependent effect
# [42] = Cell cycle arrest in human MIAPaCa2 cells assessed as increase of […] cells at 20 uM after 24 to 72 hrs by flow cytometry; type: functional, cell-based; settings: MIA PaCa-2; in short: as §2
compound,measurement,setting,value
O=C(CCCc1ccc(N(CCCl)CCCl)cc1)NCCC[P+](c1ccccc1)(c1ccccc1)c1ccccc1.O=C([O-])C(F)(F)F,Activity,MIA PaCa-2 [1],Dose-dependent effect
same,pIC50,MDA-MB-435 [2],4.82
same,Activity,MDA-MB-468 [3],Dose-dependent effect
same,Ratio IC50,MDA-MB-231 [4],>2.1
same,Ratio IC50,MIA PaCa-2 [5],>40
same,fold change (FC),MIA PaCa-2 [6],1.2
same,pIC50,[7],5.62
same,pIC50,MDA-MB-468 [8],5.77
same,pIC50,[9],5.24
same,Activity,[10],Active
same,fold change (FC),MIA PaCa-2 [11],2.9
same,pIC50,[12],5.60
same,pIC50,MDA-MB-231 [13],< 4.70
same,Activity,[14],Active
same,pIC50,MDA-MB-435 [15],4.46
same,Ratio IC50,MDA-MB-468 [16],25.8
same,Activity,MDA-MB-468 [17],tde
same,Ratio IC50,BXPC-3,>40
same,Drug uptake,[18],Active
same,Activity,[19],Active
same,pIC50,[20],4.94
same,pIC50,BT-549 [21],5.14
same,pIC50,BT-474 [22],5.19
same,Ratio IC50,SK-BR-3,43.4
same,Ratio IC50,BT-549 [23],27.4
same,inhibition in vivo at 10 mg/kg,[24],45%
same,pIC50,[25],5.80
same,Ratio IC50,CAMA-1,79.9
same,Drug uptake,[26],Active
same,Ratio IC50,MDA-MB-435 [27],5
same,pIC50,MDA-MB-435 [28],5.52
same,Ratio IC50,BT-474 [29],36.5
same,Ratio IC50,MCF7 [30],7.7
same,Drug uptake,[31],Not Active
same,Activity,MIA PaCa-2 [32],tde
same,Ratio IC50,MDA-MB-435 [33],50
same,pIC50,MDA-MB-231 [34],5.02
same,Ratio IC50,Hs-578T,14.3
same,Ratio IC50,MDA-MB-435 [35],11.7
same,Ratio IC50,MDA-MB-231 [36],54.8
same,pIC50,MDA-MB-468 [37],6.22
O=C(O)CCCc1ccc(N(CCCl)CCCl)cc1 [CHLORAMBUCIL],pIC50,MDA-MB-435 [2],< 3.70
same,pIC50,MCF7 [38],4.13
same,fold change (FC),MIA PaCa-2 [6],2.6
same,pIC50,[7],3.72
same,pIC50,MDA-MB-468 [8],4.36
same,pIC50,[9],3.61
same,fold change (FC),MIA PaCa-2 [11],2.5
same,pIC50,[12],< 4.00
same,pIC50,MDA-MB-231 [13],< 3.70
same,Activity,[39],Active
same,Activity,MIA PaCa-2 [40],tde
same,pIC50,MDA-MB-435 [15],< 3.70
same,Activity,MDA-MB-468 [41],tde
same,Activity,[42],Active
same,pIC50,[20],3.79
same,pIC50,BT-549 [21],< 3.70
same,pIC50,BT-474 [22],3.62
same,inhibition in vivo at 10 mg/kg,[24],61.5%
same,pIC50,[25],4.11
same,pIC50,MDA-MB-435 [28],3.82
same,pIC50,MDA-MB-231 [34],< 3.70
same,pIC50,MDA-MB-468 [37],4.17
O=C(CCCc1ccc(N(CCCl)CCCl)cc1)NCCC[P+](C1CCCCC1)(C1CCCCC1)C1CCCCC1,pIC50,MCF7 [38],4.40
CCCC[P+](CCCC)(CCCC)CCCNC(=O)CCCc1ccc(N(CCCl)CCCl)cc1,pIC50,MCF7 [38],4.46
O=C(CCCc1ccc(N(CCO)CCO)cc1)NCCC[P+](c1ccccc1)(c1ccccc1)c1ccccc1,pIC50,MCF7 [38],4.10
